Screens (PubChem)
CFTR F508del cor: F508del CFTR correction, initial screen, CFBE line, single point; activity (quench increase), % at 7.58 µM; CFBE cells, YFP halide quenching; stimulated with forskolin plus potentiator P3; % fluorescence drop versus neutral controls; 350,000 tested, 0.36% active;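 active = mean added fluorescence quench of at least 8% versus neutral control, with both replicates also reaching 8%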;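 note: cells transiently co-express mutant CFTR-F508del with the halide-sensitive YFP; corrector assay measuring rescue of mutant channel to the surface after 24 h compound exposure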
rRNA inh HTS: reduced GFP signal of wild-type E. coli, primary screen, bacterial rRNA inhibitor project, GFP/RFP fluorescence, OD600, single point. 350,000 tested, 1.6% active. AID 720706, 2013. E. coli WT GFP vs humanized-ribosome RFP mutants, 24 h; stronger effect = lower value; DMSO median 0, no signal -100. GFP signal change (wild-type ribosome), % (concentration not given with the values);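 active = significant combined selectivity score with lowered wild-type GFP, culture density cut under 30%, mutant RFP and density less affected; inactive = any of these conditions unmet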
ERAP1 HTS inh: human ERAP1 aminopeptidase inhibitors, primary screen, biochemical, single point, plate reader. Endoplasmic reticulum aminopeptidase 1 (Homo sapiens), Q9NZ08. recombinant ERAP1, Leu-AMC fluorescence, 60 min. inhibition, % at 10.7 µM. 340,000 tested, 0.15% active. AID 652197, 2013;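 active = mean replicate inhibition of at least 30%, or all replicates individually reaching that 30% level; inactive = mean below 30% and not every replicate reaching it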;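 note: 0% = neutral control wells and 100% = L-leucinethiol positive control wells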
Target sequence (Q9NZ08 whole entry, looked up): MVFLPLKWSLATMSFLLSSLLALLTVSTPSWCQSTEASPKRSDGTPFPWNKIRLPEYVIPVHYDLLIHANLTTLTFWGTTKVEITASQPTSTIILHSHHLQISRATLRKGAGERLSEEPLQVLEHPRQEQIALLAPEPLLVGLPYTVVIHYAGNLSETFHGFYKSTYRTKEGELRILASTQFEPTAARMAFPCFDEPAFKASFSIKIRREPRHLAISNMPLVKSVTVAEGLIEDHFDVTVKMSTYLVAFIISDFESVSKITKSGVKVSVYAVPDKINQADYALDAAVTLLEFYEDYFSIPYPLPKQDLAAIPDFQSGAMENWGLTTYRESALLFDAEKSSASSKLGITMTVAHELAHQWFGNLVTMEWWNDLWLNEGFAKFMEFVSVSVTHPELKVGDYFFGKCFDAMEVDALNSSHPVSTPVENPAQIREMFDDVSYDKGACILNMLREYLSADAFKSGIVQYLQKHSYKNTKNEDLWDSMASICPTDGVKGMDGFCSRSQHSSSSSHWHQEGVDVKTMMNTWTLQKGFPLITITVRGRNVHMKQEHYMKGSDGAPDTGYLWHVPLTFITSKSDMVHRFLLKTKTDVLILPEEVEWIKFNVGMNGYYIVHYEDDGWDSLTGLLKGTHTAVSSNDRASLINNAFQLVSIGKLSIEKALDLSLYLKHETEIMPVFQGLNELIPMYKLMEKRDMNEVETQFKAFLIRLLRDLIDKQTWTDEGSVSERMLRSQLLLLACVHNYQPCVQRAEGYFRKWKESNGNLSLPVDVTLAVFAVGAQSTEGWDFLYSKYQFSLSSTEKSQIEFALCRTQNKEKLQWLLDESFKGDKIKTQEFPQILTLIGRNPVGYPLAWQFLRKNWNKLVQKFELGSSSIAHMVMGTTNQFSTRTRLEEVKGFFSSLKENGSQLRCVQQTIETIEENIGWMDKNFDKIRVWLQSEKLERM
SIRT5 block: SIRT5 desuccinylase inhibitors, primary screen, biochemical, fluorescence imaging, single point, set 5. NAD-dependent protein deacylase sirtuin-5, mitochondrial (Homo sapiens), Q9NXA8. Purified SirT5, succinyl-peptide AMC, trypsin-coupled fluorescence. inhibition, % at 15 µM. 330,000 tested, 1.1% active; in the data active = inhibition above about 15%
S100A4 inh HTS: inhibitors of S100A4-myosin IIA peptide binding, primary screen, biochemical, fluorescence polarization, TAMRA-MyoIIA peptide; inhibition, % at 10.7 µM; Protein S100-A4 (Homo sapiens), P26447; AID 652163, 2013; 360,000 tested, 0.14% active;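 active = mean inhibition of at least 70% across replicates, with every replicate also reaching that level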
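Material: S100A4 monomer protein / Buffer or medium: 50 mM HEPES pH 7.2, 10 mM CaCl2, 100 mM KCl / Times: 5 min incubation before reading / Benchmarks: neutral control DMSO, positive control TFP / Reagent: labelled myosin peptide probe, 5 nM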
* hit, by the source's call; · = no result given; ! = a repeat was not active. In the library only some 3.1% were active in any assay of this set; here they are far more common.

SMILES	CFTR F508del cor	rRNA inh HTS	ERAP1 HTS inh	SIRT5 block	S100A4 inh HTS
COc1ccc(-n2cc(-c3ccccc3)[n+]3c2CCCCC3)cc1	-2.2	-30.1*	8.1	-3.7	-1.1
O=C(c1cccc(S(=O)(=O)N2CCN(c3ccc(F)cc3)CC2)c1)N1CCCC(C(F)(F)F)C1 (stereo not given)	10.0*	1.1	-2.3	0.0	-0.6
C[C@H]1CN([C@@H](C)CO)C(=O)c2cccc(NS(=O)(=O)c3ccc(F)cc3)c2O[C@H]1CN(C)Cc1ccc(C(F)(F)F)cc1	1.4	-2.2	·	·	·
CC(C)c1ccc(OC(=O)c2ccc3c(=O)n4c(nc3c2)CCC4)cc1	4.3	-1.4	77.8*	3.4	28.6
Cc1cccc(N2C(=O)CN(Cc3ccccc3)C2=S)c1	4.4	-14.5*	1.5	0.4	1.4
C[C@@H]1CCCCO[C@@H](CN(C)C(=O)CCCN(C)C)[C@@H](C)CN([C@@H](C)CO)C(=O)c2cc(NC(=O)C3CCCCC3)ccc2O1	-2.7	2.1	-0.5	2.7	3.0
COc1ccccc1Nc1ccc2c(O)cc(S(=O)(=O)O)cc2c1	-0.4	6.2	37.9*	·	11.1
O=[N+]([O-])c1ccc(NN=C2CCCCC2)c([N+](=O)[O-])c1	-3.3	3.2	0.7	·	-1.4
C[C@@H]1CN([C@@H](C)CO)C(=O)c2cc(Br)cnc2O[C@H]1CN(C)C(=O)C1CCCCC1	2.6	1.3	-1.9	18.3*!	-11.8
Cc1noc(C)c1NC(=O)Nc1ccc2c(c1)CC(=O)N([C@H](C)CO)C[C@H](C)[C@H](CN(C)S(=O)(=O)c1ccc(Cl)cc1)O2	-2.9	2.8	-0.8	8.0	4.9
O=C(COc1cccc2cccnc12)N/N=C/c1ccc(O)cc1	-0.7	-2.9	-3.3	2.4	4.8
Cc1ccc(-n2cc(-c3ccccc3)c3c(N4CCN(C)CC4)ncnc32)cc1	-1.5	-55.5	-8.2	-0.7	8.6
O=C(c1cccc(F)c1)N1CC(=O)N2[C@@H](CO)[C@@H](c3ccc(C#Cc4ccc(F)cc4)cc3)[C@@H]2C1	8.2*	-57.4	-1.2	-3.2	5.4
C[C@@H]1CN([C@H](C)CO)C(=O)Cc2cc(NC(=O)C3CC3)ccc2O[C@@H]1CN(C)C(=O)Nc1ccccc1	-1.7	3.1	0.1	-0.3	-20.7
CC(C)(O)C#Cc1ccc([C@H]2[C@H](CO)N3CCCCN(C(=O)c4ccc(F)cc4)C[C@@H]23)cc1	0.6	3.3	0.9	3.7	104.4*
CCO[C@H]1OC(C(=O)NCc2ccccc2)=C[C@@H](c2ccccc2)[C@@H]1CCCO	-0.1	-24.9*	-0.3	-2.4	-0.8
C[C@H]1CN([C@@H](C)CO)C(=O)c2cccc(N(C)C)c2O[C@H]1CN(C)Cc1ccc(C(=O)Nc2ccccc2N)cc1	4.0	2.7	5.3	·	1.4
COc1cc(-c2nccc3cc4c(cc23)OCO4)cc(OC)c1OC	9.2*	-10.9	-0.8	·	-2.1
COc1cc(-c2cc(-c3ccccc3)nc(SCC(=O)O)c2C#N)cc(OC)c1OC	-1.8	-29.0*	2.6	-3.7	-1.7
O=C(C[C@H]1CC[C@@H]2[C@H](COC[C@H](O)CN2C(=O)c2ccccc2F)O1)N1CCCCC1	-2.6	0.7	2.7	-0.8	-0.5
COc1ccc(S(=O)(=O)N2CC[C@@H]3[C@@H](CO)Nc4ccc(-c5ccc(C#N)cc5)cc4[C@@H]32)cc1	9.7*	-5.8	-2.8	1.3	-4.1
O=C(Nc1ccc(F)cc1)N[C@H]1CC[C@@H](CCNC(=O)c2ccccc2F)O[C@H]1CO	-1.8	0.2	-1.1	-1.5	-0.2
C[C@H](CO)N1C[C@H](C)[C@@H](CN(C)CC2CCCCC2)Oc2ccc(NC(=O)Cn3cnnn3)cc2C1=O	-2.8	0.8	0.5	15.3*!	8.9
C[C@H]1CCCCO[C@H](CN(C)S(=O)(=O)c2cn(C)cn2)[C@@H](C)CN([C@@H](C)CO)C(=O)c2cc(NC(=O)c3ccccc3)ccc2O1	0.9	-1.9	-9.7	-3.6	5.7
COc1cc(/C=C2\SC(=Nc3ccc(O)cc3)NC2=O)cc(OC)c1O	2.4	-3.6	2.0	-3.5	2.7
SMILES	CFTR F508del cor	rRNA inh HTS	ERAP1 HTS inh	SIRT5 block	S100A4 inh HTS
O=C(C[C@H]1CC[C@H](NC(=O)NC2CCCCC2)[C@@H](CO)O1)NCc1ccc(F)cc1	-1.9	2.0	-1.7	0.9	-15.9
O=C(C1CCCC1)N1CCCCN2[C@H](CO)[C@@H](c3ccc(-c4cccc(F)c4)cc3)[C@H]2C1	-1.9	·	-0.7	8.4	-4.8
N=c1c2c(n(Cc3cccc(Cl)c3)c3c1CCC3)CCCC2	3.6	-51.8*	-2.0	-3.7	2.7
Cc1cc(N2C(=O)C(O)=C(C(=O)c3ccco3)C2c2cccc(O)c2)no1 (stereo not given)	0.6	13.3	4.6	-0.4	-0.8
CCOC(=O)CCc1c(C)c2ccc(OC3CCCCC3=O)cc2oc1=O (stereo not given)	-0.9	-21.3*	-1.5	-13.9	16.4
C[C@H]1CN([C@@H](C)CO)C(=O)c2cc(C3=CCCC3)cnc2O[C@@H]1CN(C)S(=O)(=O)c1cn(C)cn1	-1.6	4.6	-0.4	-6.9	-7.7
O=C(Nc1ccc(F)cc1)Nc1ccc(N2CCOCC2)c2nonc12	11.4*	3.2	1.5	-1.8	-4.1
Cn1c(=O)c2nc(-c3ccccc3)c(-c3ccccc3)nc2n(C)c1=O	-4.1	-20.4*	6.1	0.8	-2.8
C[C@@H]1CCCCO[C@H](CN(C)S(=O)(=O)c2cn(C)cn2)[C@H](C)CN([C@H](C)CO)C(=O)c2cc(NC(=O)CCCN(C)C)ccc2O1	-0.4	-0.8	-0.1	8.2	11.3
C[C@H](CO)N1C[C@H](C)[C@@H](CN(C)Cc2ccc(Cl)c(Cl)c2)Oc2ccc(NC(=O)CCC(F)(F)F)cc2CC1=O	2.8	-8.7	3.0	20.3*	1.2
COc1ccc2nc(N(CCN(C)C)C(=O)c3ccc4ncsc4c3)sc2c1	-1.6	-6.5	6.6	0.4	39.3
Cc1ccccc1C(=O)NNC(=O)Cc1cccc2ccccc12	-3.6	-40.8*	-2.9	-3.9	-5.7
O=C1CNC[C@H]2[C@@H](c3ccc(C#CC4CCCC4)cc3)[C@@H](CO)N12	1.8	-1.4	-0.4	-2.4	88.1*
CN(C)CC(=O)N[C@@H]1C=C[C@H](CC(=O)NCCN2CCCCC2)O[C@@H]1CO	0.1	6.4	-0.6	1.9	-0.4
O=C(C1COc2ccccc2O1)N1CCN(c2ccccc2O)CC1 (stereo not given)	2.3	-4.7	3.8	17.3*	8.8
C[C@H](CO)N1C[C@H](C)[C@@H](CN(C)S(=O)(=O)c2cn(C)cn2)Oc2ccc(NC(=O)C3CC3)cc2CC1=O	-2.3	-1.3	1.3	16.4*	0.6
C[C@H]1CN([C@@H](C)CO)C(=O)c2cccc(NC(=O)c3ccc(-c4nccs4)cc3)c2O[C@H]1CN(C)Cc1ccc(Oc2ccccc2)cc1	2.0	-0.5	-4.9	21.0*	-0.8
O=C(N[C@H]1CC[C@@H](CC(=O)N2CCCCC2)O[C@@H]1CO)c1ccc2c(c1)OCO2	1.3	2.6	-1.8	5.4	-8.3
CC(C)CN1C(=O)C(NC(=O)C2CC2)(C(F)(F)F)C2=C1CC(C)(C)CC2=O (stereo not given)	3.6	1.1	-1.1	35.5*	4.9
